From PubChem BioAssay
Inconclusive results are not listed.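 How the source made its calls, unless noted: active means inhibition over a set limit, the all-compound mean plus 3 SD, in both replicate runs; inconclusive means over that limit in just one replicate run; inactive means at or under that limit in both runs.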

How the values were obtained:
[1] = OD615 S. cerevisiae growth inhibition, permissive medium, pilot counter-assay, permissive growth control for S. cerevisiae lifespan shortening project (AID 705;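 active means growth inhibition above 25% in both replicates, a cutoff set 3 SD above the mean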); settings: OD615, 24 h, at 10 µM, active compounds read high
How it was run: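 System: Engineered DeaD yeast | Buffer or medium: SC raffinose/galactose permissive medium | Incubation: Cells pre-grown 4 h, then 24 h compound exposure, 30 °C humidified | Measured by: Absorbance (optical density) at 615 nm | Read-out: Reduction in yeast growth (OD615)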

[2] = Restrictive medium S. cerevisiae growth inhibition, OD615, pilot screen of yeast lifespan reduction project, restrictive growth control (AID 706;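 active means growth inhibition above a set limit, 3 SD over mean compound inhibition, in both replicates, cut at about 43% in these data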;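 further: modified DeaD lifespan yeast strain shifted to restrictive glucose medium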); settings: OD615, 48 h, at 10 µM, active compounds read high
How it was run: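 Material: modified S. cerevisiae; Medium: glucose-based CSMM-D restrictive medium; Compound dosing: one concentration, 10 µM final, 0.25% DMSO; Incubation: 48 h compound exposure at 30 °C; Measured by: OD615.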

[3] = viability gain of MRP-1-high H69AR cells under doxorubicin, pilot screen, MRP-1 activator project, CellTiter-Glo, duplicate (AID 807;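 active means viability increase at or above a cutoff of the median across tested compounds plus 3 SD, cut at about 8.5% in these data, passing the limit was not always enough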;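 further: compound pretreatment 18-22 h then 72 h combined with doxorubicin; 0% = doxorubicin alone and 100% = vehicle without doxorubicin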); settings: H69AR viability with doxorubicin, CellTiter-Glo luminescence; at 10 µM; active compounds read high
[4] = growth suppression of beta-catenin knockout HCT116, pilot screen, human colon tumor cells (AID 823;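 active means cell viability at or below a set limit in both duplicate runs, the limit being the all-compound median minus 4 SD, cut at about 23% in these data, passing the limit was not always enough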;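 further: 0% = wells killed by 20 µM Hyamine and 100% = untreated DMSO cell wells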); settings: CellTiter-Glo, 60 h, at 10 µM, active compounds read low
[5] = growth suppression of PTEN-deleted HCT116, pilot screen, cell-based, HCT116 clonal line, CellTiter-Glo (AID 824;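 active means viability at or below 27.92% in each of two runs, the all-compound median minus 4 SD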;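 further: 0% = 20 µM Hyamine control and 100% = vehicle cell control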); settings: 60 h, at 10 µM, active compounds read low
[6] = inhibitors of the yeast RAM network, pilot screen, dse1pr::URA3 reporter, 5-FOA selection (AID 869);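 further: 0% = DMSO wells with no growth and 100% = 10 µM 1-NA-PP1 with full growth; RAM network block rescues cells from 5-FOA so hits raise OD615 growth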; settings: S. cerevisiae dse1pr::URA3 5-FOA growth, OD615, 2 d; at 10 µM; active compounds read high; strain carries analog-sensitive mutant Cbk1 kinase
[7] = RAM signaling pathway blockade in yeast – S. cerevisiae, Pdr1DBD-CYC8 efflux-inhibited sensitized strain, primary screen (AID 1298;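 active means RAM network inhibition above 8.4% in each of two replicates, 3 SD over the compound average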;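 further: 0% = DMSO untreated cells without growth and 100% = 10 µM 1-NA-PP1 full growth; higher means more yeast growth rescued from 5-FOA killing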); settings: S. cerevisiae cbk1-as DSE1-URA3 strain, 5-FOA growth OD615, 2 d; at 50 µM; active compounds read high

Cc1occc1-c1nnc(SCCCC(=O)c2ccc(F)cc2)n1C
inactive: growth inhibition [1] -1.02% | growth inhibition [2] 3.81% | viability increase [3] 0.66% | viability [4] 74.4% | viability [5] 87.4% | inhibition [6] 1.5% | RAM network inhibition [7] 6.28%

O=C1c2ccccc2C(Nc2ccc(S(=O)(=O)N3CCCCC3)cc2)N1c1ccccn1 (stereo not drawn)
inactive: growth inhibition [1] -3.39% | growth inhibition [2] -7.4% | viability increase [3] -4.22% | viability [4] 67.8% | viability [5] 65.4% | inhibition [6] 2.17% | RAM network inhibition [7] 3.68%

COCCn1c(SCC(=O)Nc2cc(Cl)ccc2OC)nc2c(c1=O)SC(C)C2 (stereo not drawn)
inactive: growth inhibition [1] 1.23% | growth inhibition [2] 0.95% | viability increase [3] -6.28% | viability [4] 83.3% | viability [5] 78% | inhibition [6] 2.55% | RAM network inhibition [7] -0.36%

Cc1c(NC(=O)OCCSc2nc(N(C)C)nc(N(C)C)n2)sc(=S)n1C
inactive: growth inhibition [1] 2.93% | growth inhibition [2] 3.13% | viability increase [3] -0.48% | viability [4] 83% | viability [5] 76% | inhibition [6] 2.92% | RAM network inhibition [7] 1.79%

O=C(CCN1CCc2ccccc2C1)Nc1ccccc1
inactive: growth inhibition [1] -6.32% | growth inhibition [2] -8.03% | viability increase [3] -4.06% | viability [4] 89.8% | viability [5] 89.3% | inhibition [6] 2.04% | RAM network inhibition [7] 2.39%

Nc1cc(C(=O)c2cccs2)ccc1Cl
inactive: growth inhibition [1] -9.76% | growth inhibition [2] -0.475% | viability increase [3] -1.88% | viability [4] 90.9% | viability [5] 96.7% | inhibition [6] 0.165% | RAM network inhibition [7] 3.24%

CC(C)CC(=O)Nc1ccc2oc(-c3cccnc3)nc2c1
inactive: growth inhibition [1] 2.48% | growth inhibition [2] 2.53% | viability increase [3] -1.73% | viability [4] 100% | viability [5] 94% | inhibition [6] 1.53% | RAM network inhibition [7] -0.72%

O=c1cc(CO)oc(C(Nc2ccccn2)c2ccccc2F)c1O (stereo not drawn)
inactive: growth inhibition [1] -10.6% | growth inhibition [2] -4.86% | viability increase [3] -5.64% | viability [4] 106% | viability [5] 93.3% | inhibition [6] 0.95% | RAM network inhibition [7] 2.91%

COc1ccccc1Nc1cc(C(=O)NCCCN2CCOCC2)c2ccccc2n1
inactive: growth inhibition [1] -7.99% | growth inhibition [2] -0.795% | viability increase [3] -3.47% | viability [4] 89.1% | viability [5] 91.4% | inhibition [6] 0.455% | RAM network inhibition [7] 0.58%

O=C1CC(c2ccccc2)C(C(=O)Nc2ccccc2F)N1 (stereo not drawn)
inactive: growth inhibition [1] -17.2% | growth inhibition [2] 2% | viability increase [3] -0.74% | viability [4] 104% | viability [5] 99.3% | inhibition [6] 0.81% | RAM network inhibition [7] 4.18%

CCC1(C(=O)O)NC(c2cc(OC)ccc2O)C2C(=O)N(Cc3ccccc3)C(=O)C21 (stereo not drawn)
inactive: growth inhibition [1] 2.51% | growth inhibition [2] -7.93% | viability increase [3] -0.32% | viability [4] 102% | viability [5] 99.8% | inhibition [6] 0.37% | RAM network inhibition [7] 1.51%

CC1CCN(c2nc(-c3ccncc3)nc3ccccc23)CC1
inactive: growth inhibition [1] 6.84% | growth inhibition [2] -2.73% | viability increase [3] -5.28% | viability [4] 40.4% | viability [5] 58.7% | inhibition [6] 0.745% | RAM network inhibition [7] 5.56%

O=C(C1CCN(S(=O)(=O)c2cccc3cccnc23)CC1)N1CCN(C2CCCC2)CC1
inactive: growth inhibition [1] -9.46% | growth inhibition [2] 7.92% | viability increase [3] -1.82% | viability [4] 94.3% | viability [5] 99.2% | inhibition [6] 0.96% | RAM network inhibition [7] 0.11%

CC(C)OC(=O)CSc1nnc(-c2ccncc2)n1N
inactive: growth inhibition [1] -8.12% | growth inhibition [2] -10.2% | viability increase [3] -2.11% | viability [4] 97.5% | viability [5] 97.1% | inhibition [6] 1.8% | RAM network inhibition [7] 3.83%

Cc1cc(C(=O)OCc2nnc(-c3ccccc3)o2)c(C)n1-c1ccccc1
inactive: growth inhibition [1] -4.06% | growth inhibition [2] -12% | viability increase [3] -1.07% | viability [4] 84.4% | viability [5] 80.6% | inhibition [6] 0.125% | RAM network inhibition [7] 2.44%

c1ccc(-c2ccc(-c3nc(-c4cccnc4)no3)cc2)cc1
inactive: growth inhibition [1] 16.4% | growth inhibition [2] 20% | viability increase [3] -0.01% | viability [4] 80.8% | viability [5] 89.3% | inhibition [6] 0.455% | RAM network inhibition [7] -0.01%

CN(C)c1nc(N)nc(-c2ccco2)n1
inactive: growth inhibition [1] 3.19% | growth inhibition [2] 14.2% | viability increase [3] 0.01% | viability [4] 93.7% | viability [5] 103% | inhibition [6] 0.535% | RAM network inhibition [7] 0.21%

O=C1CC(c2ccco2)CC(O)=C1C=NCCO (stereo not drawn)
inactive: growth inhibition [1] -12.7% | growth inhibition [2] -1.73% | viability increase [3] 0.27% | viability [4] 104% | viability [5] 105% | inhibition [6] 1.79% | RAM network inhibition [7] 3.26%

CCC1CCCCN1C(=O)c1cc2cc(Br)ccc2oc1=O (stereo not drawn)
inactive: growth inhibition [1] -9.03% | growth inhibition [2] -15.9% | viability increase [3] -2.87% | viability [4] 106% | viability [5] 94.8% | inhibition [6] 0.68% | RAM network inhibition [7] 2.89%

CCCCOC(=O)CCc1n[nH]c(=O)[nH]c1=O
inactive: growth inhibition [1] -11.1% | growth inhibition [2] -17.6% | viability increase [3] -1.14% | viability [4] 99.8% | viability [5] 99% | inhibition [6] 2.12% | RAM network inhibition [7] 2.93%

CCOc1ccc(OCC)c(NS(=O)(=O)c2cccc3nsnc23)c1
inactive: growth inhibition [1] -13.8% | growth inhibition [2] -21.1% | viability increase [3] -2.5% | viability [4] 88.8% | viability [5] 98% | inhibition [6] 2.63% | RAM network inhibition [7] 3.41%

CN(C)c1nc(Oc2ccc(/C=N/O)cc2)nc(N(C)C)n1
inactive: growth inhibition [1] -9.5% | growth inhibition [2] 4.05% | viability increase [3] -2.72% | viability [4] 101% | viability [5] 85.1% | inhibition [6] 1.58% | RAM network inhibition [7] 2.8%

CC1(C)Cc2c(c(N3CCOCC3)nc3sc(C(=O)N4CCCCC4)c(N)c23)CO1
inactive: growth inhibition [1] 2.35% | growth inhibition [2] 29.3% | viability increase [3] -4.48% | viability [4] 100% | viability [5] 96.6% | inhibition [6] 2.62% | RAM network inhibition [7] 3.43%

CCOC(=O)CN1CC23C=CC(O2)C(C(=O)N2CCN(c4ccc(F)cc4)CC2)C3C1=O (stereo not drawn)
inactive: growth inhibition [1] 7.71% | growth inhibition [2] 5.64% | viability increase [3] -2.12% | viability [4] 86.7% | viability [5] 93.2% | inhibition [6] 1.45% | RAM network inhibition [7] -0.56%
